From PubChem BioAssay
Shown are actives, neighbours in structure and some others; about 3% of the full set was active somewhere.
Apaf1 inhib: blocks human Apaf-1 apoptosome activity. reconstituted apoptosome caspase-3 activity, DEVD-Rh110 fluorescence. inhibition, % at 20 µM. actives 0.71% (n = 330,000). AID 489030; active = inhibition of at least 40% at 20 µM;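 note: plate controls were DMSO wells for no effect and DEVD-CHO caspase inhibitor wells for full effect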
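Medium: Hepes buffer, pH 7.5 / System: biochemical Apaf-1 apoptosome reconstitution / Measured by: Rh110 fluorescence, excitation 480 nm, emission 540 nm / Times: compound with Apaf-1, dATP, procaspase-3 30 min, then 50 min reaction, room temperature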
beta cell repl: inducers of beta-cell replication in MIN6 cells; actives 0.29% (n = 330,000); proliferation, % at 10 µM; MIN6 cells proliferation, ATPlite luminescence, 48 h; cells starved in 0.2% serum; 100% = growth in 10% serum; AID 2380;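 active = compounds whose signal lies at least 3.5 SD above the mean of all wells on their plate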;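 note: 0% = DMSO-treated cells in low-serum medium and 100% = 10% serum control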
Exocytosis inh: blocks lytic granule exocytosis; AID 651702; actives 0.66% (n = 360,000); TALL-104 LAMP-1 surface exposure, flow cytometry; cells stimulated with thapsigargin and PMA; inhibition, % at 10 µM;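 active = inhibition above about 55%, limit read from the data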
MPTP block: inhibitors of mitochondrial permeability transition pore. actives 1.4% (n = 360,000). isolated mouse mitochondria, Ca2+ swelling absorbance, 30 min. inhibition, % at 10 µM. AID 602449;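 active = inhibition of 50% or more, scaled per plate between neutral and stimulator controls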;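 note: 0% = DMSO wells given calcium and 100% = 1 mM EGTA wells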
iPSC survival up: increases survival of single human iPS cells; hiPSC single-cell survival, ATPlite luminescence; 100% = ROCK inhibitor wells, 0% = DMSO; survival enhancement, % at 20 µM; actives 0.044% (n = 360,000); in the data active = survival enhancement above about 18%;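 note: cells exposed to compounds for 16 hours before the ATP read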
UBC13 inh: inhibitors of human UBC13 polyubiquitin chain formation; TR-FRET; P61088; actives 0.47% (n = 330,000); inhibition, % at 20 µM; AID 485273; in the data active = inhibition above about 45%, passing the limit was not always enough
Target sequence (P61088 whole entry, looked up): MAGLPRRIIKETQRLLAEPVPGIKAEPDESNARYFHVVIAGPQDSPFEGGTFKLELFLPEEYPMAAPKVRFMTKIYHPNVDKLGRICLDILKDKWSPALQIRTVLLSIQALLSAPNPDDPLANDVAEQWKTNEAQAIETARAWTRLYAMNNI
Rh123 counter: mitochondrial membrane potential, counter-screen; inhibition, % at 10 µM; isolated mitochondria, Rhodamine 123 fluorescence; shares compounds with MPTP block; actives 78% (n = 5,000); in the data active = inhibition above about 22%;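 note: 0% = DMSO vehicle and 100% = positive control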
MPTP swell DR: MPTP inhibition, dose response swelling confirmation. shares compounds with MPTP block. actives 58% (n = 780). isolated mitochondria swelling, absorbance. IC50, µM; in the data active = IC50 below about 20 µM
MPTP cs DR: counter-screen for mitochondrial permeability transition pore inhibitors, dose response; isolated mitochondria counterscreen, fluorescence read-out; AID 651564; actives 49% (n = 780); shares compounds with MPTP block; IC50, µM; in the data active = IC50 below about 80 µM
Starred values were filed as active, the others as inactive; i = inactive; ? = inconclusive; . = no result shown.

SMILES	Apaf1 inhib	beta cell repl	Exocytosis inh	MPTP block	iPSC survival up	UBC13 inh	Rh123 counter	others
CCOC(=O)c1cccc(NC(=O)CSc2nc3cccnc3n2C)c1	14	0	4	73*	3	8	29*
COCC(=O)Nc1ncc(S(=O)(=O)c2ccc([N+](=O)[O-])cc2)s1	-8	-3	-1	-1	1	6	.
Cc1ccc(NC(=O)COc2ccc(C(=O)c3ccccc3)cc2)c(O)c1	15	-7	4	82*	0	1	97*
CC1=NN(C(N)=S)C(=O)C1N=Nc1c(Br)cc(Br)cc1Br (stereo not drawn)	-23	-4	2	56*	-1	-15	78*
O=C(NCCNC(=O)c1cc(OCC(F)(F)F)ccc1OCC(F)(F)F)Nc1ccc(OC(F)(F)F)cc1	23	-3	0	80*	4	-11	84*
COc1ccc(NS(=O)(=O)c2ccc(N3CCOCC3)c(NC(=O)C(C)C)c2)cc1	-3	-2	-2	76*	-1	-2	55*
O=C(N/N=C/c1cc([N+](=O)[O-])cc(Br)c1O)C12CC3CCC(CC(C3)C1)C2	7	-6	3	84*	-1	-55	28*
O=C(c1cc(COc2ccc3ncccc3c2)on1)N1CCCC1	11	-6	5	52*	0	3	70*
NC(=S)n1[nH]c(-c2ccc([N+](=O)[O-])cc2)c(N=Nc2cccc(Cl)c2)c1=O	16	-5	8	90*	0	-45	70*
Cc1ccc(NC(=O)c2cccs2)cc1S(=O)(=O)Nc1cccc(Cl)c1	14	-1	-1	60*	-2	4	68*
Fc1cccc(NC(=S)NNc2ccccc2)c1	3	-6	18	1	0	-1	.
S=C(Nc1ccc(Cl)cc1Cl)NC1CCCCC1	6	-6	0	86*	-2	4	109*
CCCCNC(=S)Nc1ccc(Cl)cc1	6	-1	-4	83*	-1	2	81*
COc1ccc(OCC(=O)NNC(=S)NC(=O)C2CCCCC2)cc1	9	-4	1	-1	0	0	.
Cc1ccc(NC(=O)c2cc3ccccc3cc2O)cc1	12	-7	-6	70*	0	14	73*
O=[N+]([O-])c1ccc(C[n+]2cccc3c4ccccc4ccc32)cc1	-4	3	-1	-1	-2	5	.
Cc1nn(-c2ccccc2)c(C)c1C(=O)NCc1ccccc1F	6	0	-12	-1	0	1	.
CCc1nnc(NS(=O)(=O)c2ccc(NC(=S)NC(=O)/C=C/c3ccc(F)cc3)cc2)s1	20	-1	0	53*	1	-17	40*
CCOC(=O)C1=CCN(S(=O)(=O)c2ccc(F)cc2)C1c1cccc(F)c1 (stereo not drawn)	.	.	-5	0	1	.	.
CC1COc2ccccc2N1S(=O)(=O)c1cc(Cl)ccc1Cl (stereo not drawn)	11	-5	4	-2	0	7	.
COc1cccc2c1C1COC3C4CC(C(=O)O)C(C(C2)N13)N4C (stereo not drawn)	.	.	3	-1	-3	.	.
Cc1cccc(C)c1NC(=S)NCCSc1ccc(Cl)cc1	-1	-7	0	82*	-1	3	86*
CC1(C)CC(NC(=O)COc2ccc3c4c(c(=O)oc3c2)CCCC4)CC(C)(C)N1	5	0	-4	-1	0	16	.
CCOC(=O)COn1c(-c2cccc(Cl)c2)nc2ccc([N+](=O)[O-])cc21	14	-1	29	57*	1	-1	81*
C=CCOC(=O)C1=C(C)NC(SCC(=O)Nc2ccccc2)=C(C#N)C1c1ccco1 (stereo not drawn)	25	-2	1	64*	-3	5	68*
SMILES	Apaf1 inhib	beta cell repl	Exocytosis inh	MPTP block	iPSC survival up	UBC13 inh	Rh123 counter	others
CC(C)(C)c1ccc(NC(=O)Nc2ccc(F)cc2)cc1	-2	-5	-1	99*	-2	-2	88*
N#C/C(=C(/O)c1cc2ccccc2o1)c1nc2ccccc2s1	13	-6	?	98*	3	6	78*
O=C1NC[C@H](CCCCN2C[C@H](Cc3ccc(O)cc3)N(CCc3ccc(O)cc3)C(=O)C2=O)N(Cc2ccccc2)C1=O	.	.	-4	0	1	.	.
CCCNC(=O)C1(C)CCN(C(=O)COc2ccc(Cl)cc2Cl)C1 (stereo not drawn)	.	.	5	1	-2	.	.
Cc1ccc(C(=O)OCC(=O)NC2CCCCC2)cc1S(=O)(=O)N1CCCCC1	4	5	-2	-2	0	7	.
COCCCN1C(=O)C2C(C(=O)Nc3cccc(Cl)c3)C3C=CC2(O3)C1C(=O)NC1CCCCC1 (stereo not drawn)	-8	-1	-5	1	0	6	.
O=C(Nc1ccccc1)Nc1nc(-c2ccccc2)cs1	9	1	-5	85*	-1	9	80*
CCOC(=O)c1csc(NC(=O)Nc2cccc(Cl)c2)n1	1	0	23	97*	-2	3	84*
COc1ccc(CCN(C)C(=O)c2cccc(S(=O)(=O)N3CCN(c4ccc(F)cc4)CC3)c2)cc1OC	.	.	-11	5	-1	.	.
CC(=N\NC(=O)c1ccc([N+](=O)[O-])cc1)/C(=N/O)C(=O)Nc1ccccc1	3	2	-1	-2	0	-10	.
CC1=NN(c2ccccc2)C(=O)/C1=C\c1cn(-c2ccccc2)nc1C	23	0	-1	-1	8	-2	.
NC(=S)n1[nH]c(-c2ccc([N+](=O)[O-])cc2)c(N=Nc2ccc(O)cc2)c1=O	0	-5	1	8	3	-52	.
Cc1cccc(C(=O)NCC(=O)OCC(=O)N(C)CC(=O)Nc2ccc(F)cc2)c1	1	4	-10	-1	0	4	.
Cc1nnc(SC(C)C(=O)Nc2sc3c(c2C#N)CCCC3)[nH]c1=O (stereo not drawn)	6	0	2	0	0	2	.
